Compound activity (PubChem BioAssay)
Mdm2 ligase inh: inhibitors of human Mdm2 E3 ubiquitin ligase | cell-based MDM2 ubiquitination luciferase reporter, 2 h; 0 = plate control, 100 = twice control, blank-subtracted | signal enhancement, % at 5 µM | 210,000 tested, 0.11% active | AID 1230;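 active = signal enhancement of 30% or more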;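 note: luminescence tracks abundance of the self-degrading MDM2-luciferase fusion protein; higher signal means inhibition of MDM2 E3 ligase activity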
Target sequence (Q00987 whole entry, looked up, the tested form may be a part): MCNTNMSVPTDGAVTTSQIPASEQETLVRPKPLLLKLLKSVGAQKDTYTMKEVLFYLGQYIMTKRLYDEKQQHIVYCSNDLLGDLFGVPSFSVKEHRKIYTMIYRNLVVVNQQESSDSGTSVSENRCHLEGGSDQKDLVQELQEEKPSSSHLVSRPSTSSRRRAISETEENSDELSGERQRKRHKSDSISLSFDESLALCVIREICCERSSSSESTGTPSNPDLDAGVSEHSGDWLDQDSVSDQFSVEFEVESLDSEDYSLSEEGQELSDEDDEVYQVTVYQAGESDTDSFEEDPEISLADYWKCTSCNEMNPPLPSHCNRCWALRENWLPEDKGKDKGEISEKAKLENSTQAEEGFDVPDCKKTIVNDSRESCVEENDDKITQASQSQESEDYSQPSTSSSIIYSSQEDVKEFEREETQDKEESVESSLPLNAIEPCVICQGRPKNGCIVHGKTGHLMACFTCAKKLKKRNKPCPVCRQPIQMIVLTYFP
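Test system: mammalian cells stably expressing self-ubiquitinating, self-degrading MDM2 E3–luciferase fusion; Amount: 2000 cells in each well; Medium: DMEM; Schedule: 4 h settle plus 2 h compound, 37 °C; Technique: SteadyLite luciferase luminescence after 15 min room-temperature reagent incubation; Benchmarks: plate control and blank wells.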
Hsp70 act: Hsp70 transcriptional activation, primary screen. activation, % at 10 µM. HeLa Hsp70 promoter luciferase reporter, luminescence; scaled: vehicle 0, proteasome-inhibitor control 100%. 200,000 tested, 0.04% active. AID 1203;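 active = activation above the mean across all tested compounds plus 3 SD, cutoff set per campaign, cut at about 5.5% in these data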
CHOP inh: CHOP inhibition in unfolded protein response; 220,000 tested, 3.8% active; inhibition, % at 10 µM; CHO-K1 CHOP-promoter luciferase, tunicamycin-induced, 15-18 h;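 active = compounds that reduced the stress-induced luciferase reporter signal by more than about 70% of percent inhibition, limit read from the data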
S1P3 antagonist: S1P3 (human) receptor antagonism | 170,000 tested, 0.27% active | Q99500 | CHO S1P3 NFAT-BLA reporter, FRET fluorescence, antagonist mode | AID 485 | inhibition, % at 4.98 µM;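 active = inhibition above the plate cutoff, the mean inhibition of test wells on that plate plus 3 SD, cut at about 28% in these data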;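 note: cells challenged with S1P at its EC80 of 0.8 µM; blue over green emission ratio from cleaved BLA substrate after 4 h stimulation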
Large screens that a line does not name were inactive. Sampled rows, rich in hits. Any-hit rate of the full collection: about 4%.

CCOC(=O)C(NCCc1ccccc1)(NC(=O)CC)C(F)(F)F (stereo unspecified)	none
CCOC(=O)C(CCCCOc1cccc(CC)c1)C(=O)OCC	CHOP inh 71
Nc1ccccc1C(=O)NCCN1CCNC1=O	none (no result: Hsp70 act)
CC(SC1=NCCS1)C(=O)Nc1nnc(-c2ccc(Cl)cc2)s1 (stereo unspecified)	CHOP inh 87.3 (no result: S1P3 antagonist)
Cc1ccc(CNC(=O)C2CC(=O)N(c3ccc(OCC(=O)N4CCCC4)cc3)C2)cc1 (stereo unspecified)	none (no result: S1P3 antagonist)
CC(=O)N1N=C(c2ccc(C)o2)CC1c1cccc(F)c1 (stereo unspecified)	none
O=C(O)CC(C(=O)Nc1ccc(F)cc1)C1CCCO1 (stereo unspecified)	none (no result: Hsp70 act)
O=[N+]([O-])c1nn(-c2ccc3c(c2)OCCO3)n(O)c1=NCc1ccccc1Cl	none (no result: S1P3 antagonist)
CC(C)(C)C(=O)C(Cl)C(=O)Nc1ccccc1 (stereo unspecified)	CHOP inh 80.4 (no result: Mdm2 ligase inh, Hsp70 act)
CCOc1ccc(-c2cc(CCCC(=O)NCCCOC)no2)cc1	none (no result: S1P3 antagonist)
CC(/C=N/n1c(-c2ccc(Cl)cc2)n[nH]c1=S)=C\c1ccco1	CHOP inh 95.5
CC1Cc2ccccc2N1C(=O)CN1CCC(C(N)=O)CC1 (stereo unspecified)	none
COc1cccc(/C=N/Nc2snc(SC)c2C#N)c1	CHOP inh 81 (no result: S1P3 antagonist)
Cc1ccc2nc(-c3ccncc3)c(Nc3ccccc3)n2c1	none
CCCCNS(=O)(=O)c1ccc2nc(-c3cccnc3)cc(C(=O)NC3CC3)c2c1	none (no result: Mdm2 ligase inh)
CC(C)CN(CC(C)C)c1nnc(NC(=O)Cn2c(=O)oc3ccccc32)s1	CHOP inh 79 (no result: S1P3 antagonist)
CCOCC(=O)Nc1nc2ccc(C)cc2s1	none (no result: S1P3 antagonist)
Cc1ccc2nc(-c3ccc(N)cc3)sc2c1	CHOP inh 78 (no result: Hsp70 act)
CCOC(=O)c1ccccc1N=N/C(C(C)=O)=C(/C)O	none
O=C(N/N=C/c1cc(Br)cc(Br)c1O)c1ccncc1	none
COc1cc(C2NCC(c3ccc(Cl)cc3Cl)c3c2[nH]c2ccccc32)cc(OC)c1OC (stereo unspecified)	CHOP inh 77
Cc1c(NC(=O)C(C)OC(=O)c2c3c(nc4ccccc24)CCC3)c(=O)n(-c2ccccc2)n1C (stereo unspecified)	none
O=c1cc(NCc2ccco2)[nH]c(=O)n1-c1ccc(Br)cc1	CHOP inh 82 (no result: S1P3 antagonist)
O=c1c2ccccc2c(-c2ccc(O)cc2)nn1-c1cccc(C(F)(F)F)c1	CHOP inh 93.7
CCOC(=O)c1c2ccc(OCC(=O)N/N=C/c3ccccc3C(F)(F)F)cc2n2ccccc12	CHOP inh 96.2 (no result: S1P3 antagonist)
COc1ccc2c(c1)CCc1c(C(=O)Nc3cc(C)n(Cc4ccc(Cl)cc4)n3)noc1-2	CHOP inh 93.2
Cc1ccccc1OCCCc1c(C)n[nH]c1C	none
N#C/C(=C\c1ccc(OCc2ccc(C(=O)O)cc2)cc1)C(=O)N1CCOCC1	CHOP inh 81.8
Oc1ccc2ccccc2c1/C=N/Nc1nnc(-c2ncc[nH]2)c2ccccc12	CHOP inh 79 (no result: S1P3 antagonist)
Cc1ccc(C(=O)N(CC(=O)NC2CCCC2)Cc2cccs2)s1	none
O=C(OC(C(=O)NCc1ccco1)C(OC(=O)c1ccccc1)C(=O)NCc1ccco1)c1ccccc1 (stereo unspecified)	CHOP inh 94
S=c1[nH]nc(-c2cc(-c3ccccc3)n[nH]2)n1/N=C/c1ccc(Br)s1	none (no result: Hsp70 act)
CSc1ccccc1NC(=O)COc1ccc(Cl)cc1Cl	none
CCOc1ccc(NS(=O)(=O)c2ccc(NC(=S)NC(=O)CC(C)C)cc2)cc1	CHOP inh 92.0 (no result: S1P3 antagonist)
Clc1ccc(-c2nc3ccccc3nc2-c2ccccc2)cc1	CHOP inh 73.6
Cc1cc(C)cc(C(=O)OCC(=O)NCC(F)(F)F)c1	none
COC(=O)/C=C1\NC(=O)C(C)S1 (stereo unspecified)	none
CCOC(=O)C1=C(C)NC(=O)C(C#N)C1c1ccco1 (stereo unspecified)	CHOP inh 70
Cc1ccn2c(Nc3ccc4c(c3)OCO4)c(-c3ccccn3)nc2c1	CHOP inh 78
CC(NC(=O)C1c2ccccc2Oc2ccccc21)C1CCCO1 (stereo unspecified)	none
CCCn1c(=N)n(CC(=O)c2ccc([N+](=O)[O-])cc2)c2ccccc21	none
CC(C)NC(=O)COc1ccc(Cl)cc1Cl	none (no result: S1P3 antagonist)
O=C(NC1CCCCC1)C(c1cccnc1)N(C(=O)CCl)c1cccc(Cl)c1 (stereo unspecified)	CHOP inh 109
Cc1cc(C)nc(SCc2ccc(C(=O)N/N=C/c3cccc(O)c3O)cc2)n1	none
FC(F)(F)c1cc(-c2ccc(Cl)cc2)nc(NCc2cccnc2)n1	CHOP inh 89 (no result: S1P3 antagonist)
COc1cc2c(cc1OC)CN(c1nc(CN3CCCCC3)nc3sc4c(c13)CCCC4)CC2	none
